ChEMBL document CHEMBL5252634, “Design, synthesis and in vitro cytotoxicity evaluation of indolo-pyrazoles grafted with thiazolidinone as tubulin polymerization inhibitors” (RSC Med Chem, 2023)

Columns and labels:
[1] = Cytotoxicity against human BEAS-2B cells assessed as reduction in cell viability measured after 48 hrs by MTT assay; type: toxicity, cell-based
Procedure, shortened: (§1)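 Cells kept in medium with 10% FBS and 1% antibiotic–antimycotic at 37 °C, 5% CO2. Seeded at 3000–4000 cells/well, grown overnight, then given fresh medium with a range of concentrations (diluted from 10 mM DMSO stocks) for 48 h. MTT (0.5 mg/mL) added for 3–4 h at 37 °C. Formazan dissolved in DMSO and absorbance read at 570 nm.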

B16-F10 = test: Cytotoxicity against mouse B16-F10 cells assessed as reduction in cell viability measured after 48 hrs by MTT assay; type: functional, cell-based; conditions: B16-F10, 48 h; procedure, shortened: as §1
A549 = test: Cytotoxicity against human A549 cells assessed as reduction in cell viability measured after 48 hrs by MTT assay; type: functional, cell-based; conditions: A549, 48 h; procedure, shortened: as §1
SK-MEL-28 [2] = test: Cytotoxicity against human SK-MEL-28 cells assessed as reduction in cell viability measured after 48 hrs by MTT assay; type: functional, cell-based; conditions: SK-MEL-28, 48 h; procedure, shortened: as §1
HCT-116 = test: Cytotoxicity against human HCT-116 cells assessed as reduction in cell viability measured after 48 hrs by MTT assay; type: functional, cell-based; conditions: HCT-116, 48 h; procedure, shortened: as §1
SK-MEL-28 [3] = test: Induction of cell cycle arrest in human SK-MEL-28 cells assessed as accumulation of cells at G0/G1 phase at 4.13 uM incubated for 48 hrs by flow cytometry (reference value: 79.59%); type: functional
SK-MEL-28 [4] = test: Induction of cell cycle arrest in human SK-MEL-28 cells assessed as accumulation of cells at S phase at 4.13 uM incubated for 48 hrs by flow cytometry (reference value: 6.34%); type: functional
SK-MEL-28 [5] = test: Induction of cell cycle arrest in human SK-MEL-28 cells assessed as accumulation of cells at G2/M phase at 4.13 uM incubated for 48 hrs by flow cytometry (reference value: 13.14%); type: functional
Tubulin (Homo sapiens) = Tubulin (Homo sapiens) (UniProt P68371+Q9H4B7+P0DPH7+P68366+Q13509+Q71U36+P04350+Q3ZCM7+P07437+P68363+Q9BQE3+Q6PEY2+Q13885+Q9BVA1+Q9BUF5); test: Inhibition of tubulin polymerization (unknown origin) at 3 uM measured after 1 hr relative to control; type: protein-complex assay
Procedure, shortened: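 Fluorescence-based tubulin polymerization kit: tubulin, GTP and tubulin glycerol buffer mixed and added to compound (from 10x stocks), enhancer and inhibitor reference standards, and blanks in a plate prewarmed to 37 °C. Read kinetically for 1 h at ex 360/em 450 nm.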

| Structure (SMILES) | IC50 at 48 h [1] [µM] | IC50 (B16-F10) [µM] | IC50 (A549) [µM] | IC50 (SK-MEL-28 [2]) [µM] | IC50 (HCT-116) [µM] | Activity (SK-MEL-28 [3]) [%] | Activity (SK-MEL-28 [4]) [%] | Activity (SK-MEL-28 [5]) [%] | inhibition (Tubulin (Homo sapiens)) [%] |
| --- | --- | --- | --- | --- | --- | --- | --- | --- | --- |
| CCc1ccccc1-n1nc(-c2cn(Cc3ccccc3)c3ccccc23)cc1/N=C1/NC(=O)CS1 | 27.4 | > 50 | 36.5 | 33.8 | 35.8 |  |  |  |  |
| CCn1cc(-c2cc(/N=C3/NC(=O)CS3)n(-c3ccc(Cl)cc3)n2)c2ccccc21 | > 50 | > 50 | 38.7 | 29.7 | 37.9 |  |  |  |  |
| CCc1ccccc1-n1nc(-c2cn(C)c3ccccc23)cc1/N=C1/NC(=O)CS1 |  | > 50 | 39.1 | 49.9 | > 50 |  |  |  |  |
| O=C1CS/C(=N\c2cc(-c3c[nH]c4ccccc34)nn2-c2ccccc2)N1 | > 50 | > 50 | 22.5 | 34 | > 50 |  |  |  |  |
| CCc1ccccc1-n1nc(-c2cn(C)c3ccc(OC)cc23)cc1/N=C1/NC(=O)CS1 | > 50 | > 50 | > 50 | 28 | 34.1 |  |  |  |  |
| CCN(CC)CCNC(=O)c1c(C)[nH]c(/C=C2\C(=O)Nc3ccc(F)cc32)c1C [SUNITINIB] | 6.09 | 15.3 | 5.73 | 4.13 | 10.7 | 76.33 | 5.09 | 17.92 |  |
| O=C1CS/C(=N\c2cc(-c3cn(Cc4ccccc4)c4ccccc34)nn2-c2ccc(Cl)cc2)N1 |  | > 50 | 46.4 | > 50 | > 50 |  |  |  |  |
| CCn1cc(-c2cc(/N=C3/NC(=O)CS3)n(-c3ccc(Cl)cc3)n2)c2cc(Br)ccc21 |  | 18.4 | 33.7 | 24.9 | > 50 |  |  |  |  |
| Cn1cc(-c2cc(/N=C3/NC(=O)CS3)n(-c3ccc(C#N)cc3)n2)c2ccccc21 |  | > 50 | 37.2 | 22.7 | 25.1 |  |  |  |  |
| N#Cc1ccc(-n2nc(-c3cn(Cc4ccccc4)c4ccccc34)cc2/N=C2/NC(=O)CS2)cc1 |  | > 50 | 22.3 | > 50 | 33.1 |  |  |  |  |
| Cn1cc(-c2cc(/N=C3/NC(=O)CS3)n(-c3cccc(Cl)c3)n2)c2cc(Br)ccc21 |  | 26 | 32.8 | 17 | 20.7 |  |  |  |  |
| CCc1ccccc1-n1nc(-c2cn(C)c3ccc(Br)cc23)cc1/N=C1/NC(=O)CS1 |  | > 50 | > 50 | > 50 | > 50 |  |  |  |  |
| Cn1cc(-c2cc(/N=C3/NC(=O)CS3)n(-c3ccc(C#N)cc3)n2)c2cc(Br)ccc21 |  | 10.6 | > 50 | > 50 | 37.3 |  |  |  |  |
| COc1ccc2c(c1)c(-c1cc(/N=C3/NC(=O)CS3)n(-c3cccc(Cl)c3)n1)cn2C |  | 23.4 | > 50 | > 50 | 22.2 |  |  |  |  |
| Cn1cc(-c2cc(/N=C3/NC(=O)CS3)n(-c3ccc(Cl)cc3)n2)c2cc(Br)ccc21 | > 50 | 11.3 | 19.2 | 26.9 | 13.5 |  |  |  |  |
| CCn1cc(-c2cc(/N=C3/NC(=O)CS3)n(-c3ccc(C#N)cc3)n2)c2cc(Br)ccc21 |  | 11 | 36.6 | 32.1 | > 50 |  |  |  |  |
| CCn1cc(-c2cc(/N=C3/NC(=O)CS3)n(-c3ccc(Cl)cc3)n2)c2cc(OC)ccc21 | > 50 | 14.2 | 48.1 | > 50 | > 50 |  |  |  |  |
| Cn1cc(-c2cc(/N=C3/NC(=O)CS3)n(-c3cccc(Cl)c3)n2)c2ccccc21 |  | > 50 | 22.9 | 26.1 | 23.6 |  |  |  |  |

| Structure (SMILES) | IC50 at 48 h [1] [µM] | IC50 (B16-F10) [µM] | IC50 (A549) [µM] | IC50 (SK-MEL-28 [2]) [µM] | IC50 (HCT-116) [µM] | Activity (SK-MEL-28 [3]) [%] | Activity (SK-MEL-28 [4]) [%] | Activity (SK-MEL-28 [5]) [%] | inhibition (Tubulin (Homo sapiens)) [%] |
| --- | --- | --- | --- | --- | --- | --- | --- | --- | --- |
| CCc1ccccc1-n1nc(-c2cn(CC)c3ccc(OC)cc23)cc1/N=C1/NC(=O)CS1 |  | > 50 | 24.2 | 26.8 | 45.8 |  |  |  |  |
| CCn1cc(-c2cc(/N=C3/NC(=O)CS3)n(-c3cccc(Cl)c3)n2)c2cc(Br)ccc21 |  | > 50 | > 50 | 31.4 | > 50 |  |  |  |  |
| COc1ccc2[nH]cc(-c3cc(/N=C4/NC(=O)CS4)n(-c4cccc(Cl)c4)n3)c2c1 | 21.7 | > 50 | 22.6 | 6.22 | 10.8 |  |  |  |  |
| CCc1ccccc1-n1nc(-c2cn(CC)c3ccccc23)cc1/N=C1/NC(=O)CS1 |  | > 50 | 33 | > 50 | 19.8 |  |  |  |  |
| CCc1ccccc1-n1nc(-c2cn(CC)c3ccc(Br)cc23)cc1/N=C1/NC(=O)CS1 |  | > 50 | 33.9 | 34.3 | > 50 |  |  |  |  |
| N#Cc1ccc(-n2nc(-c3c[nH]c4ccccc34)cc2/N=C2/NC(=O)CS2)cc1 |  | > 50 | 34 | 25.4 | > 50 |  |  |  |  |
| COc1ccc2c(c1)c(-c1cc(/N=C3/NC(=O)CS3)n(-c3ccc(Cl)cc3)n1)cn2Cc1ccccc1 |  | > 50 | > 50 | > 50 | > 50 |  |  |  |  |
| O=C1CS/C(=N\c2cc(-c3c[nH]c4ccccc34)nn2-c2ccc(Cl)cc2)N1 |  | > 50 | 16.4 | 12.8 | 13.8 |  |  |  |  |
| CCc1ccccc1-n1nc(-c2c[nH]c3ccc(OC)cc23)cc1/N=C1/NC(=O)CS1 | 32 | 10.8 | 25.8 | > 50 | 18 |  |  |  |  |
| Cn1cc(-c2cc(/N=C3/NC(=O)CS3)n(-c3ccc(Cl)cc3)n2)c2ccccc21 |  | > 50 | 30.2 | > 50 | > 50 |  |  |  |  |
| CCn1cc(-c2cc(/N=C3/NC(=O)CS3)n(-c3cccc(Cl)c3)n2)c2cc(OC)ccc21 |  | 36.4 | 16.9 | > 50 | 14.8 |  |  |  |  |
| O=C1CS/C(=N\c2cc(-c3cn(Cc4ccccc4)c4ccccc34)nn2-c2cccc(Cl)c2)N1 | > 50 | > 50 | > 50 | > 50 | > 50 |  |  |  |  |
| CCn1cc(-c2cc(/N=C3/NC(=O)CS3)n(-c3cccc(Cl)c3)n2)c2ccccc21 |  | 21.2 | 26 | 26 | > 50 |  |  |  |  |
| CCn1cc(-c2cc(/N=C3/NC(=O)CS3)n(-c3ccc(C#N)cc3)n2)c2ccccc21 | > 50 | 18.6 | 39.2 | 25 | > 50 |  |  |  |  |
| CC(=O)O[C@H]1C(=O)[C@@]2(C)[C@H]([C@H](OC(=O)c3ccccc3)[C@]3(O)C[C@H](OC(=O)[C@H](O)[C@@H](NC(=O)c4ccccc4)c4ccccc4)C(C)=C1C3(C)C)[C@]1(OC(C)=O)CO[C@@H]1C[C@@H]2O |  |  |  |  |  |  |  |  | 60 |
| COc1ccc2[nH]cc(-c3cc(/N=C4/NC(=O)CS4)n(-c4ccc(Cl)cc4)n3)c2c1 |  | 39.4 | 20.9 | 11.3 | 11.2 |  |  |  |  |
| CCc1ccccc1-n1nc(-c2c[nH]c3ccccc23)cc1/N=C1/NC(=O)CS1 | 14.8 | 18.5 | 25.3 | 23.2 | 36.8 |  |  |  |  |
